“And” between values parts separate entries of the source, which are not always exact repeats. Equal entries are not always repeated.
Key:
[1] = Cytotoxicity against African green monkey Vero cells assessed as cell growth inhibition at 10 ug/ml after 48 hrs by neutral red dye based assay; format: toxicity; conditions: chlorocebus sabaeus
Method in brief: (§1)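 Cells kept in RPMI-1640 with 10% bovine serum and 60 µg/mL amikacin, 37 °C, 5% CO2. Seeded at 25,000 cells/well, left 24 h to adhere. Samples diluted in RPMI added, highest final concentration 10 µg/mL. Growth measured by neutral red uptake after 48 h exposure.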

[2] = Inhibition of Candida albicans DNA topoisomerase 1 using pHOT1 as substrate after 30 mins by agarose gel electrophoresis
Method in brief: (§2)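 Relaxation of supercoiled to relaxed DNA by TopoI measured with a commercial TopoI drug kit following kit protocol. IC50 calculated from dose-response curves of % inhibition versus concentration.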

[3] = Cytotoxicity against human SKOV3 cells assessed as cell growth inhibition after 48 hrs by neutral red dye based assay; format: functional; conditions: SK-OV-3, 48 h; method in brief: as §1
DNA topoisomerase 1 = molecular target: T1, DNA topoisomerase 1 (Homo sapiens, UniProt P11387); assay: Inhibition of human DNA topoisomerase 1 using pHOT1 as substrate after 30 mins by agarose gel electrophoresis; method in brief: as §2
T1 sequence (P11387 whole entry): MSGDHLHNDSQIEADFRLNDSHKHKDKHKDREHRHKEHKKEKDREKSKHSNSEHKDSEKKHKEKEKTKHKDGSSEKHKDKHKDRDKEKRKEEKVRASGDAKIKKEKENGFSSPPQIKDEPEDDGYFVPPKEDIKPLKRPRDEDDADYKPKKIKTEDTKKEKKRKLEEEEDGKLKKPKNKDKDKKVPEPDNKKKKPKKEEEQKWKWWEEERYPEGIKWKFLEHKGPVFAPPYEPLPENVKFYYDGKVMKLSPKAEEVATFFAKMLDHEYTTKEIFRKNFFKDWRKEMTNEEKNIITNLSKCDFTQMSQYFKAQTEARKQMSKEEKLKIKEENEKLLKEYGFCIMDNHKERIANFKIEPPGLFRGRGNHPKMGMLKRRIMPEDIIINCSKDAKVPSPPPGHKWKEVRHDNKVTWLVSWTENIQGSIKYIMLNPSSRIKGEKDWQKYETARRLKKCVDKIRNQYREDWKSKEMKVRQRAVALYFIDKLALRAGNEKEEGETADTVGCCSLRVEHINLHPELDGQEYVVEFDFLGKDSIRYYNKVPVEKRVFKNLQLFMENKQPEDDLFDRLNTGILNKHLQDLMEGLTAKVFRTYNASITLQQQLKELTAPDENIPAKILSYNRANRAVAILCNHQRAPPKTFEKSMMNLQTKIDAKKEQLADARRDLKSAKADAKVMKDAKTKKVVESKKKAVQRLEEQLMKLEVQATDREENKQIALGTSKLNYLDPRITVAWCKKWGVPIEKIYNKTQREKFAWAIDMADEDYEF

Plasmodium falciparum = assay: Antimalarial activity against Plasmodium falciparum D6 infected in RBC after 48 hrs by lactate dehydrogenase assay; format: functional; conditions: D6, 48 h
Method in brief: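 Parasites grown in A+ human erythrocytes in RPMI 1640 with 10% A+ human serum, 25 mM HEPES, 27 mM bicarbonate, 60 µg/mL amikacin, 37 °C under 90% N2/5% O2/5% CO2. Infected cells exposed 48 h in microtiter wells, highest concentration 4.8 µg/mL. Growth read by Malstat reagent (parasite LDH) with nitro blue tetrazolium reduction, absorbance 630 nm.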

[4] = Selectivity index, ratio of IC50 for human DNA topoisomerase 1 to IC50 for Candida albicans DNA topoisomerase 1
Cryptococcus neoformans = assay: Antimicrobial activity against Cryptococcus neoformans ATCC 52657; format: functional
Method in brief: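 Grown in mycophil broth 72 h, hemocytometer-counted, diluted to 200,000 CFU/mL. Exposed to diluted samples in 96-well plates, maximum final 50 µg/mL (DMSO up to 2.5%), incubated 30 °C. A630 readout. MIC is the lowest concentration inhibiting 80% of growth versus controls; IC50 read from concentration versus % growth graphs.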

[5] = Cytotoxicity against human SK-MEL cells assessed as cell growth inhibition after 48 hrs by neutral red dye based assay; format: functional; method in brief: as §1
[6] = Cytotoxicity against human KB cells assessed as cell growth inhibition after 48 hrs by neutral red dye based assay; format: functional; method in brief: as §1
[7] = Cytotoxicity against human BT549 cells assessed as cell growth inhibition after 48 hrs by neutral red dye based assay; format: functional; conditions: BT-549, 48 h; method in brief: as §1
Candida albicans = assay: Antimicrobial activity against Candida albicans B311; format: functional
Method in brief: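 Cultured in Sabouraud dextrose broth 24 h, counted by hemocytometer, diluted to 10,000 CFU/mL. Added to serially diluted samples in 96-well plates, top final concentration 50 µg/mL (≤2.5% DMSO), incubated 37 °C. Growth by A630. MIC is the lowest concentration giving 80% inhibition against controls; IC50 from concentration versus % growth plots.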

[8] = tested on: Mycobacterium intracellulare; assay: Antimicrobial activity against Mycobacterium intracellulare ATCC 23068; format: functional
Method in brief: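 Mycobacterium grown 72 h in Middlebrook medium with OADC supplement, diluted 1:30 in broth. Incubated at 37 °C with diluted samples in 96-well plates, highest final 50 µg/mL, DMSO at most 2.5%. Absorbance at 630 nm. MIC = lowest concentration with 80% growth inhibition relative to controls; IC50 from concentration versus % growth plots.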

Structure (SMILES): CCOC(=O)C[n+]1ccc2ccnc3c2c1-c1ccccc1-3.[Br-]
- Activity [1]: Non-Toxic
- IC50 [2]: 75 µg/mL
- IC50 [3]: 7.6 µg/mL
- IC50 (DNA topoisomerase 1): 242 µM
- IC50 (Plasmodium falciparum): 0.5 µg/mL
- Ratio IC50 [4]: 0.83

Structure (SMILES): Cc1cc2cc[n+](C)c3c2c(n1)-c1ccccc1-3.[I-]
- Activity [1]: Non-Toxic
- IC50 (Cryptococcus neoformans): 8 µg/mL
- MIC80 (Cryptococcus neoformans): 50 µg/mL
- IC50 [2]: 5 µg/mL
- IC50 (DNA topoisomerase 1): 12.5 µM
- IC50 (Plasmodium falciparum): 0.11 µg/mL
- Ratio IC50 [4]: 1.11

Structure (SMILES): Cc1cc(C)cc(CS(=O)(=O)[O-])c1.N[n+]1ccc2ccnc3c2c1-c1ccccc1-3
- Activity [1]: Non-Toxic
- IC50 (Cryptococcus neoformans): 19.7 µg/mL
- MIC80 (Cryptococcus neoformans): 50 µg/mL
- IC50 [2]: 7.5 µg/mL
- IC50 (DNA topoisomerase 1): 35.8 µM
- IC50 (Plasmodium falciparum): 3.2 µg/mL
- Ratio IC50 [4]: 0.5
- IC50 [5]: > 10 µg/mL

Structure (SMILES): Cc1cc2cc[n+](Cc3ccccc3)c3c2c(n1)-c1ccccc1-3.[Br-]
- Activity [1]: Non-Toxic
- IC50 [6]: > 10 µg/mL
- IC50 (Cryptococcus neoformans): 0.82 µg/mL
- MIC80 (Cryptococcus neoformans): 1.56 µg/mL
- IC50 [2]: 11 µg/mL
- IC50 [7]: 3.5 µg/mL
- IC50 [3]: 1.7 µg/mL
- IC50 (DNA topoisomerase 1): 30.8 µM
- IC50 (Plasmodium falciparum): 0.095 µg/mL
- Ratio IC50 [4]: 0.92
- IC50 [5]: 4.2 µg/mL
- IC50 (Candida albicans): 13.3 µg/mL
- MIC80 (Candida albicans): 25 µg/mL

Structure (SMILES): O=[N+]([O-])c1ccc(C[n+]2ccc3ccnc4c3c2-c2ccccc2-4)cc1.[Br-]
- Activity [1]: Non-Toxic
- IC50 [6]: 1.8 µg/mL
- MIC80 [8]: 50 µg/mL
- IC50 (Cryptococcus neoformans): 1.19 µg/mL
- MIC80 (Cryptococcus neoformans): 6.25 µg/mL
- IC50 [2]: 18 µg/mL
- IC50 [7]: 4 µg/mL
- IC50 [3]: 0.62 µg/mL
- IC50 (DNA topoisomerase 1): 50 µM
- IC50 (Plasmodium falciparum): 0.035 µg/mL
- Ratio IC50 [4]: 0.86
- IC50 [5]: 4.9 µg/mL

Structure (SMILES): CCN(CC)CCCC(C)Nc1ccnc2cc(Cl)ccc12 (stereo not given) [CHLOROQUINE]
- IC50 (Plasmodium falciparum): < 0.02 µg/mL

Structure (SMILES): [Br-].c1ccc(C[n+]2ccc3ccnc4c3c2-c2ccccc2-4)cc1
- Activity [1]: Non-Toxic
- IC50 (Cryptococcus neoformans): 0.43 µg/mL
- MIC80 (Cryptococcus neoformans): 1.56 µg/mL
- IC50 [2]: 19 µg/mL
- IC50 [3]: 1.5 µg/mL
- IC50 (DNA topoisomerase 1): 101 µM
- IC50 (Plasmodium falciparum): 0.0225 µg/mL
- Ratio IC50 [4]: 0.5
- IC50 [5]: 5.4 µg/mL
- IC50 (Candida albicans): 4.17 µg/mL
- MIC80 (Candida albicans): 6.25 µg/mL

Structure (SMILES): Fc1ccc(C[n+]2ccc3ccnc4c3c2-c2ccccc2-4)c(F)c1.[Br-]
- Activity [1]: Non-Toxic
- IC50 (Cryptococcus neoformans): 0.58 µg/mL
- MIC80 (Cryptococcus neoformans): 1.56 µg/mL
- IC50 [2]: 32 µg/mL
- IC50 [3]: 2.8 µg/mL
- IC50 (DNA topoisomerase 1): 109 µM
- IC50 (Plasmodium falciparum): 0.015 µg/mL
- Ratio IC50 [4]: 0.71
- IC50 [5]: 6.2 µg/mL
- IC50 (Candida albicans): 5.33 µg/mL
- MIC80 (Candida albicans): 6.25 µg/mL

Structure (SMILES): [Br-].c1ccc(C[n+]2ccc3c4c(nc5cc6c(cc53)OCO6)-c3ccccc3-c42)cc1
- Activity [1]: Non-Toxic
- IC50 [6]: 1 µg/mL
- IC50 (Cryptococcus neoformans): 0.57 µg/mL
- MIC80 (Cryptococcus neoformans): 3.12 µg/mL
- IC50 [2]: 0.52 µg/mL
- IC50 [7]: 1.3 µg/mL
- IC50 [3]: 0.6 µg/mL
- IC50 (DNA topoisomerase 1): 1.11 µM
- IC50 (Plasmodium falciparum): 0.0094 µg/mL
- Ratio IC50 [4]: 1
- IC50 [5]: 0.55 µg/mL
- IC50 (Candida albicans): 5.17 µg/mL
- MIC80 (Candida albicans): 12.5 µg/mL

Structure (SMILES): Fc1ccc(C[n+]2ccc3ccnc4c3c2-c2ccccc2-4)cc1.[Br-]
- Activity [1]: Non-Toxic
- IC50 [6]: > 10 µg/mL
- IC50 (Cryptococcus neoformans): 0.87 µg/mL
- MIC80 (Cryptococcus neoformans): 3.12 µg/mL
- IC50 [2]: 40 µg/mL
- IC50 [7]: 7.5 µg/mL
- IC50 [3]: 1.5 µg/mL
- IC50 (DNA topoisomerase 1): 127 µM
- IC50 (Plasmodium falciparum): 0.017 µg/mL
- Ratio IC50 [4]: 0.8
- IC50 [5]: 6 µg/mL
- IC50 (Candida albicans): 9.33 µg/mL
- MIC80 (Candida albicans): 12.5 µg/mL

Structure (SMILES): C[n+]1ccc2c3c(nc4ccccc42)-c2ccccc2-c31
- Ratio IC50 [4]: 0.83 and 1

Structure (SMILES): [Br-].c1ccc(C[n+]2ccc3cc(-c4ccccc4)nc4c3c2-c2ccccc2-4)cc1
- Activity [1]: Non-Toxic
- IC50 [6]: 1 µg/mL
- IC50 (Cryptococcus neoformans): 0.95 µg/mL
- MIC80 (Cryptococcus neoformans): 3.12 µg/mL
- IC50 [2]: 4.3 µg/mL
- IC50 [7]: 1.2 µg/mL
- IC50 [3]: 0.25 µg/mL
- IC50 (DNA topoisomerase 1): 9.75 µM
- IC50 (Plasmodium falciparum): 0.04 µg/mL
- Ratio IC50 [4]: 0.98
- IC50 [5]: 0.7 µg/mL
- IC50 (Candida albicans): 1.5 µg/mL
- MIC80 (Candida albicans): 3.12 µg/mL

Structure (SMILES): O=C(C[n+]1ccc2ccnc3c2c1-c1ccccc1-3)c1ccccc1.[Br-]
- Activity [1]: Non-Toxic
- IC50 [6]: > 10 µg/mL
- IC50 (Cryptococcus neoformans): 6.18 µg/mL
- MIC80 (Cryptococcus neoformans): 25 µg/mL
- IC50 [2]: 50 µg/mL
- IC50 [7]: > 10 µg/mL
- IC50 [3]: 6 µg/mL
- IC50 (DNA topoisomerase 1): 136 µM
- IC50 (Plasmodium falciparum): 0.17 µg/mL
- Ratio IC50 [4]: 0.91

Structure (SMILES): CCOC(=O)C[n+]1ccc2c3c(nc4ccccc42)-c2ccccc2-c31.[Br-]
- Activity [1]: Non-Toxic
- IC50 [2]: 2.3 µg/mL
- IC50 [3]: 5.9 µg/mL
- IC50 (DNA topoisomerase 1): 5.7 µM
- IC50 (Plasmodium falciparum): 0.56 µg/mL
- Ratio IC50 [4]: 0.96
- IC50 [5]: > 10 µg/mL

Structure (SMILES): Fc1ccc2c(c1)-c1c3c-2nccc3cc[n+]1Cc1ccccc1.[Br-]
- Activity [1]: Non-Toxic
- IC50 [6]: 1.3 µg/mL
- MIC80 [8]: 50 µg/mL
- IC50 (Cryptococcus neoformans): 0.52 µg/mL
- MIC80 (Cryptococcus neoformans): 0.78 µg/mL
- IC50 [7]: 2.5 µg/mL
- IC50 [3]: 0.53 µg/mL
- IC50 (Plasmodium falciparum): 0.033 µg/mL
- IC50 [5]: 5.6 µg/mL
- IC50 (Candida albicans): 1.5 µg/mL
- MIC80 (Candida albicans): 3.12 µg/mL

Structure (SMILES): C[n+]1ccc2ccnc3c2c1-c1ccccc1-3.[I-]
- Activity [1]: Non-Toxic
- IC50 (Cryptococcus neoformans): 10 µg/mL
- MIC80 (Cryptococcus neoformans): 50 µg/mL
- IC50 [2]: 10 µg/mL
- IC50 [3]: > 10 µg/mL
- IC50 (DNA topoisomerase 1): 28.9 µM
- IC50 (Plasmodium falciparum): 0.06 µg/mL
- Ratio IC50 [4]: 1

Reference: ChEMBL document CHEMBL3865847, “The synthesis and biological evaluation of alkyl and benzyl naphthyridinium analogs of eupolauridine as potential antimicrobial and cytotoxic agents” (Bioorg Med Chem, 2016)
